Drawing on ChEMBL document CHEMBL4513216, “Probing the Open Global Health Chemical Diversity Library for Multistage-Active Starting Points for Next-Generation Antimalarials” (ACS Infect Dis, 2020), this text covers cytotoxicity for 97 compounds.

This series in a line: Toxicity liver stage against HepG2, at 10uM. Also noted: test concentration 10 uM, cell line HepG2-A16-CD81EGFP. It is filed as cell-based. Particulars: human, HepG2-A16-CD81EGFP cells; read-out: INHIBITION
The method, boiled down: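 Uninfected HepG2-A16-CD81EGFP cells, 3 × 10^3 per well, 1536-well, plated on prespotted compound at 10 μM final, parasite-free screening media added to match infected plates; puromycin 10 μM positive, DMSO 0.5% negative; run in parallel with 48 h PbLuc assay at 37 °C, 5% CO2; viability by CellTiter-Glo luminescence, normalized to controls.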
For the compound `Cc1nnc(CN(C)S(=O)(=O)c2ccc(Br)cc2Cl)n1C`, the cytotoxicity at 10 µM was 12.6%.
The result for `CC(Oc1cc(Cl)cc(Cl)c1)C(=O)NCCS(N)(=O)=O` (configuration not stated) reads -11.7%; that for `Cn1ccnc1-c1noc(NCc2ccccc2)n1`, -3.49%.
For `COc1c(CNC2CCOc3c(F)cccc32)c(C)nn1C` (configuration not stated) the value was 7.5%; for `COc1cc(F)ccc1N(C)Cc1cccnc1`, -3.47%; for `COc1ccc(OCCN(C)C(=O)NC(C)c2nncn2C)cc1` (configuration not stated), 1.08%.
The result for `CSCC(=O)NC1CC(=O)N(CCc2ccccc2)C1` (configuration not stated) reads -2.1%; that for `O=C(c1cnco1)N1CCCC(Cc2cccc3ncccc23)C1` (configuration not stated), 2.16%.
For `Cn1ccc(C(=O)N2CCCCC23CC(=O)N(Cc2ccccc2)C3)n1` (configuration not stated), the cytotoxicity at 10 µM was 3.64%.
For `COc1cccc(C2CCCN2Cc2nc3c(cnn3C)c(=O)[nH]2)c1` (configuration not stated) the value was -4.35%.
`Cc1occc1CNC(=O)N1CCC(Cc2cnn(C)c2)C1` (configuration not stated): the cytotoxicity at 10 µM was -11.1%.
On to `Cn1ccnc1NC[C@@H]1CCC[C@@H]2CN(Cc3nccs3)C[C@@H]21`, for which the cytotoxicity at 10 µM stood at 14%.
With `CC(C)(O)CCc1cccc(C(=O)NCCC2CCOC2)c1` (configuration not stated), the cytotoxicity at 10 µM is -1.94%.
For `CC(C)N1CCC2(CCCN(Cc3ccc(F)cc3)C2=O)C1` (configuration not stated) the value was -28.7%; for `CN(Cc1ccncc1)C1CC2(CCN(Cc3ccccn3)CC2)C1`, -90.4%; for `CC(C)(C)c1ccc(C2(C(=O)NCCCS(C)(=O)=O)CC2)cc1`, -12.6%.
The result for `CCN(CC)C(=O)c1nnsc1-c1ccccc1` reads 1.88%; that for `CC(C)c1sc(Br)nc1C(=O)NCc1ccncc1`, 1.18%; that for `CCOc1cncc(N(C)CC(=O)NC)n1`, 2.16%.
For `COCC(=O)NC1CC2(CCN(CCO)CC2)c2ccccc21` (configuration not stated) the value was -109%.
Turning to `FC(F)(F)Sc1ccccc1NCc1nc(C2CC2)no1`, the cytotoxicity at 10 µM turned out to be 0.858%.
For `O=C1CC2(CCN(C(=O)c3cccc(Cl)c3)CC2)CN1` the value was -3.02%; for `CCN(CC)S(=O)(=O)CCNC(=O)N(C)C(C)c1ccccn1` (configuration not stated), 10.6%.
Take `COc1cccn(Cc2nnc(-c3cccnc3)o2)c1=O`: the cytotoxicity at 10 µM was determined as 7.99%.
The result for `CN1CC2(CNCCN(C(=O)Nc3ccccc3)C2)CC1=O` (configuration not stated) reads 1.26%.
The result for `CCc1nc(CN2CCCN(C(=O)c3ccnc(C)n3)CC2)cs1` reads -13.4%; that for `Cc1cc(CN(C)Cc2cc3c(cc2OC(F)F)OCO3)on1`, 0.658%.
The result for `Cn1c(CN2CCCCCC2)cc(=O)c(O)c1CN1CCCC1` reads 13.9%.
Consider `CC1CCCCN1C(=O)c1n[nH]c(=O)c2ccccc12` (configuration not stated), for which the cytotoxicity at 10 µM is -0.402%.
The result for `Cc1nc(CN2CCc3nc(NC(C)C)nc(C)c3C2)cs1` reads 2.53%; that for `CS(=O)(=O)CCNCc1ccc(OCc2ccncc2)cc1`, -134%; that for `Cc1nnc(C(C)N2CCN(Cc3ccc(C#N)cc3)CC2)o1` (configuration not stated), -12.2%.
For `CCCN1CCC(C(=O)NCCN(CC)c2ccccc2C)CC1` the value was 15.7%; for `CCOCC1CN(S(=O)(=O)C2CC2)Cc2ncn(CC3CC3)c21` (configuration not stated), 4.44%; for `COCC(NC(=O)NCc1ccc(C)c(F)c1)c1ccco1` (configuration not stated), 4.96%.
The result for `CC(C)C[C@H](NC(=O)Nc1ccc(F)c(Cl)c1)C(=O)O` reads -43%; that for `CC(NC(=O)COCC(F)(F)F)c1nnc2n1CCCCC2` (configuration not stated), -12.3%.
In the case of `O=C(c1cnccn1)N1CCCC2(CCN(Cc3ccc(F)cc3)C2)C1` (configuration not stated), the cytotoxicity at 10 µM was -153%.
In the case of `Cc1nc(C2CCCN(C(=O)c3ccc(N4CCCC4)nc3)C2)no1` (configuration not stated), the cytotoxicity at 10 µM is -3.06%.
The result for `O=C(NCCc1cccnc1)NC1CCOC2(CCCCC2)C1` (configuration not stated) reads -16.3%; that for `COc1ccc(CCNC(=O)CN2CCOCS2(=O)=O)cc1`, -2.64%; that for `Cc1n[nH]c(C)c1CCC(=O)NCC1(O)CCN(c2ccccn2)C1` (configuration not stated), -1.08%.
The result for `O=C(CSC1CCc2ccccc2NC1=O)NCc1ccccc1` (configuration not stated) reads 6.37%.
The result for `CC1N(CC2CC2)C(=O)COC12CCN(Cc1nccs1)CC2` (configuration not stated) reads -8.19%; that for `Cc1cc2nc(SCC(=O)N3CCCC3)n(-c3ccccc3)c(=O)c2[nH]1`, -6.34%; that for `N#Cc1cccc(C(=O)N2CCCC(C(=O)CCc3ccccc3)C2)c1` (configuration not stated), 0.488%.
In the case of `CN(C)c1ccc(C(=O)Nc2cnn(Cc3ccccn3)c2)cc1`, the cytotoxicity at 10 µM was -8.36%.
The result for `COc1ccc(F)c(-c2cc(C)nc(N)n2)c1` reads 5.47%.
The result for `CN(C)CCN(C)C1CCCN(C(=O)c2ccc(Cn3ccnc3)o2)C1` (configuration not stated) reads 6.69%.
For `COc1ccc(-c2nc(CCNC(=O)NCC3CCOC3)co2)cc1` (configuration not stated) the value was -3.1%.
Take `Cc1nc(CN2CCOCC23CCN(c2ccc(C#N)cc2)CC3)cs1`: the cytotoxicity at 10 µM was -13.8%.
The result for `O=C(c1cc(C2CC2)on1)N1CCCC(n2cccn2)C1` (configuration not stated) reads -4.04%; that for `CS(=O)(=O)N1CCCC12CCCN(C(=O)c1ccc3c(c1)OCO3)C2` (configuration not stated), -144%.
On to `CNc1nccnc1C1CN(C(=O)c2cc[nH]n2)CCO1` (configuration not stated), for which the cytotoxicity at 10 µM is -12.3%.
For `CC1CCN(C[C@H]2CN3CC[C@H]2C[C@@H]3CNC(=O)c2ccco2)CC1` the value was -1.55%.
The result for `Cc1ncsc1-c1nnc(C2CCN(Cc3ccc(F)cc3)CC2)o1` reads 3.52%.
`CCc1nc(CN2CCN(C(=O)c3cnccn3)CC2)cs1`: the cytotoxicity at 10 µM was -8.92%.
The result for `CSCCC(C)NC(=O)N1CCSC(C)(C)C1` (configuration not stated) reads 5.89%.
The result for `CC(C)c1cc(N2CCCC3(CCN(C)C3)C2)ncn1` (configuration not stated) reads -7.36%; that for `Cn1cccc1C(=O)NCc1ccnc(C2CCCOC2)n1` (configuration not stated), 3.41%.
For `N#Cc1ccc(S(=O)(=O)NC(=O)COc2ccc3c(c2)CCC3)cc1` the value was -9.36%; for `O=C1CCc2cc(C(=O)NCc3ccc(-n4cncn4)nc3)ccc2N1`, -11.5%.
Regarding `CC(C)N(CCNC(=O)N1CCCC(N(C)C)C1)C1CC1` (configuration not stated), the cytotoxicity at 10 µM was -0.211%.
For `CCc1nnc(CN2CCN(CC(O)c3ccccc3)CC2)o1` (configuration not stated) the value was -12.3%; for `Cc1cc(F)ccc1-n1cc(O)c(C(=O)NCC2(O)CCC2)n1`, 0.477%.
For `COc1ccc(OCc2cc(C(=O)N3CCCCO3)n[nH]2)c(Cl)c1` the value was 8.15%; for `Cc1ccccc1Oc1ncccc1CNC(=O)Cn1cccnc1=O`, -16.8%.
The result for `CCc1nc(C2CCCN2CC(=O)Nc2cc(C)on2)no1` (configuration not stated) reads -3.08%; that for `CC(C)n1cnnc1CN(C)Cc1cnc(-c2ccccn2)nc1`, 11.9%.
Regarding `Cn1cc(CNC(=O)Nc2ccc(S(=O)(=O)C(F)F)cc2)cn1`, the cytotoxicity at 10 µM was -5.09%.
The result for `CC1=N[C@@]2(CC[C@@H]3CN(CC4CC4)C[C@@H]32)C(=O)N1CC(C)C` reads -84%; that for `CC(Cn1cccn1)NCc1ccc(OCc2ccncc2)cc1` (configuration not stated), -29.9%; that for `CC(C)n1cnnc1C1CCCN(C(=O)COCc2ccccc2)C1` (configuration not stated), -20.3%.
For the compound `CCCN1CCC(N2CCN(c3cc(C)nc(C)c3)CC2)CC1`, the cytotoxicity at 10 µM was -11.2%.
The result for `c1cnc(N2CCN3C[C@H](Oc4cncnc4)C[C@H]3C2)nc1` reads 7.97%; that for `Cc1nnc([C@@H]2C[C@H]3CN(C(=O)c4c(C)noc4C)C[C@H]3O2)[nH]1`, 15.2%.
For `CC(C)c1cnc(CN(C)C2CCN(CCc3ccccn3)C2)o1` (configuration not stated) the value was 2.37%; for `c1nc(N2CCOCC2)ncc1-c1cncn1CCCN1CCCCC1`, -7.08%; for `O=C(Cn1cccn1)N1CCC(c2nnc(-c3ccsc3)o2)CC1`, 6.88%.
For `COc1cc(OC)cc(N2CCC(NCc3cc[nH]n3)C2)c1` (configuration not stated) the value was 2.55%; for `CN(C)CCOCC1CN(C(=O)c2cscn2)Cc2ccnn2C1` (configuration not stated), 3.65%; for `CN(C)c1ccc(C(=O)N2CCCC2c2noc(C3CC3)n2)nn1` (configuration not stated), -8.36%.
For `COc1ccc(C(=O)NCc2cccnc2N2CCOCC2)o1`, the cytotoxicity at 10 µM worked out at 3.1%.
For `CN1CCC2(CCCN(S(=O)(=O)c3ccc(-c4cnco4)s3)C2)C1` (configuration not stated) the value was -7.56%.
The result for `CNC(=O)c1cn2cc(-c3ccccc3Cl)n(CC=C(C)C)c(=O)c2n1` reads -7.05%; that for `O=C(Cc1ccccc1)NC[C@H]1Cn2ccnc2CO1`, 0.148%.
For the compound `O=C(O)c1cc2c(nc1-c1ccncc1)CCN(C1CCOC1)CC2` (configuration not stated), the cytotoxicity at 10 µM came to 9.34%.
For `OCc1cn(Cc2cccc(C(F)(F)F)c2)nn1` the value was 8.02%; for `CC(C)(C)c1n[nH]c(C2CN(C(=O)CCCn3cccn3)CCO2)n1` (configuration not stated), -0.839%.
For `OC(CN1CCOCC1)c1cc(Cl)ccc1Cl` (configuration not stated) the value was -1.57%; for `Cc1ccc(CN2CCc3[nH]nc(C(=O)N(C)C)c3C2)o1`, 0.081%; for `CCc1cnc(CN(C)C(=O)NC2CCN(CC3CC3)C2)s1` (configuration not stated), -3.86%.
The result for `NC(=O)C1CCCN1Cc1ccccc1NC(=O)CC(F)(F)F` (configuration not stated) reads 13.1%; that for `O=C(C1CCCCO1)N1CCc2ncnc(NCc3ccon3)c2CC1` (configuration not stated), 13.1%; that for `COCCNC(=O)Cn1c(-c2ccc(Cl)cc2)nc(C)c(CCO)c1=O`, -13.1%.
For `COC1CCN(c2ccc(F)cc2CN(C)C(C)C(N)=O)CC1` (configuration not stated), the cytotoxicity at 10 µM is 9.13%.
For `CN1CCS(=O)(=O)[C@@H]2CCN(C(=O)c3ccccc3)CC[C@@H]21` the value was -127%.
